≈ marks a conversion by molar mass, not a printed value. Calls of active or inactive are those of the source. The calls are words filed in the database; no cut-off is given here. Where a SMILES comes first, the peptide text is derived from it.
Columns and labels:
Spodoptera exigua [1] = assay: Insecticidal activity against beet armyworm eggs assessed as inhibition of insect growth at 28 degC after 6 days by lepidopteran diet assay; type: functional; settings: 144 h
In short: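 Beet armyworm eggs (8-10 per well) on artificial diet in 96-well plates. Test samples were applied in acetone-water (50:50), dried onto the diet surface, and tested at 0.98-500 ppm (of diet weight) in 2-fold steps. Plates were incubated 6 days at 28 °C. Value is the minimum concentration inhibiting growth relative to untreated control.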

Spodoptera exigua [2] = assay: Insecticidal activity against beet armyworm assessed as circling dosed by ingestion from leaf after 18 hrs by lepidopteran limited ingestion exposure assay; type: functional, organism-based
Trichoplusia ni [3] = assay: Insecticidal activity against cabbage looper assessed as body tremors dosed by ingestion from leaf after 18 hrs by lepidopteran limited ingestion exposure assay; type: functional, organism-based
Trichoplusia ni [4] = assay: Insecticidal activity against cabbage looper assessed as mortality dosed by ingestion from leaf after 24 hrs by lepidopteran limited ingestion exposure assay; type: functional
In short: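 Cabbage leaf disks (0.25 cm²) were each treated with 1 µL of a 5 mg/mL acetone solution and dried. Each disk was offered to one of six cabbage looper larvae for 24 h, held individually under ambient lab conditions. Solvent and untreated disk controls were included. Afterwards, mortality, intoxication symptoms and disk consumption were noted, and larvae were given artificial diet.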

Spodoptera exigua [5] = assay: Insecticidal activity against fourth instar beet armyworm assessed as body tremors and partial paralysis after 1 hrs by BAW injection assay; type: functional, organism-based
Trichoplusia ni [6] = assay: Insecticidal activity against 3/4th instar cabbage looper assessed as intoxication topically dosed at 5 ug/larva after 24 hrs by lepidopteran topical assay
Spodoptera exigua [7] = assay: Insecticidal activity against 3/4th instar beet armyworm assessed as intoxication and mortality topically dosed at 5 ug/larva after 24 hrs by lepidopteran topical assay
Spodoptera exigua [8] = assay: Insecticidal activity against 3/4th instar beet armyworm assessed as intoxication and mortality topically dosed at 2.5 ug/larva after 24 hrs by lepidopteran topical assay; type: functional, organism-based
Trichoplusia ni [9] = assay: Insecticidal activity against 3/4th instar cabbage looper assessed as intoxication topically dosed at 2.5 ug/larva after 24 hrs by lepidopteran topical assay; type: functional
Spodoptera exigua [10] = assay: Insecticidal activity against fourth instar beet armyworm assessed as body tremors and partial paralysis after 3 to 6 hrs by BAW injection assay; type: functional
Spodoptera exigua [11] = assay: Insecticidal activity against fourth instar beet armyworm assessed as body tremors and partial paralysis after 24 hrs by BAW injection assay; type: functional, organism-based
In short: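 Six fourth-instar beet armyworm were each injected with 0.5 µL of a 20 mg/mL acetone solution (10 µg/insect). Solvent-only and untreated controls were included. Larvae were held singly with artificial diet under ambient conditions. Intoxication symptoms were scored at 1, 24 and 48 h, and mortality at 48 h.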

Compound | MIC (Spodoptera exigua [1]) [µg/mL] | Activity (Spodoptera exigua [2]) | Activity (Trichoplusia ni [3]) | Activity (Trichoplusia ni [4]) | Activity (Spodoptera exigua [5]) | Activity (Trichoplusia ni [6]) | Activity (Spodoptera exigua [7]) | Activity (Spodoptera exigua [8]) | Activity (Trichoplusia ni [9]) [%] | Activity (Spodoptera exigua [10]) [%] | Activity (Spodoptera exigua [11])
CC(C)C[C@@H]1NC(=O)[C@H](Cc2ccccc2)N(C)C(=O)[C@H](C)NC(=O)c2ccccc2NC(=O)[C@H](Cc2ccc(O)cc2)N(C)C1=O [CYCLOASPEPTIDE A] (HELM PEPTIDE1{[O=C(c1ccccc1N[*:1])[*:2]].A.[meF].L.[meY]}$PEPTIDE1,PEPTIDE1,1:R1-5:R2$$$V2.0) | > 500 | Active | Active | inactive | inactive | inactive | inactive | – | – | – | –
CC(C)C[C@@H]1NC(=O)[C@H](Cc2ccccc2)N(C)C(=O)[C@H](C)NC(=O)c2ccccc2NC(=O)[C@H](Cc2ccccc2)N(C)C1=O [CYCLOASPEPTIDE E] (HELM PEPTIDE1{[O=C(c1ccccc1N[*:1])[*:2]].A.[meF].L.[meF]}$PEPTIDE1,PEPTIDE1,1:R1-5:R2$$$V2.0) | 10 (≈ 16 µM) | Active | Active | 15% | – | – | – | inactive | 50 | 85 | inactive
CC[C@H]1CCC[C@H](O[C@H]2CC[C@H](N(C)C)[C@@H](C)O2)[C@@H](C)C(=O)C2=C[C@@H]3[C@@H](C=C[C@@H]4C[C@@H](O[C@@H]5O[C@@H](C)[C@H](OC)[C@@H](OC)[C@H]5OC)C[C@@H]34)[C@@H]2CC(=O)O1 [SPINOSYN A] | 0.02 (≈ 0.0273 µM) | – | – | – | – | – | – | – | – | – | –

— ChEMBL document CHEMBL1158092, “Discovery, synthesis, and insecticidal activity of cycloaspeptide E” (2006)
